Most compounds without a hit are left out; they make up all but 1.6% or so of the library.
NCF1 inh: inhibitors of human p47phox binding; 220,000 tested, 0.53% active; P14598; AID 1274; p47phox/p22phox peptide binding, fluorescence polarization, 2 h; inhibition, % at 24.7 µM
p97 ATPase inh: inhibitors of human p97 ATPase; 220,000 tested, 0.42% active; P55072; AID 1481; inhibition, % at 8 µM; recombinant p97 ATPase, Kinase-Glo ATP luminescence, 3 h; in the data active = inhibition above about 15%
Tb MetRS inh: Trypanosoma brucei MetRS inhibition; purified T. brucei MetRS, ATP depletion, Kinase-Glo luminescence; inhibition, % at 11.9 µM; 360,000 tested, 0.4% active;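 active = inhibition above a per-plate cutoff of the control wells' mean inhibition plus 3 SD, cut at about 5.5% in these data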
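Material – parasite MetRS enzyme · Medium – HEPES-MgCl2-KCl buffer plus DTT, spermine, BSA, pyrophosphatase · Reagent – ATP, methionine and E. coli bulk tRNA substrates · Times – 15 min enzyme-compound preincubation, 2 h reaction, 10 min detection, 25 °C · Measured by – luminescence of leftover ATP · Evaluation – percent inhibition relative to median high and low control wells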
eIF4E 4G PPI: blocks eIF4E binding to eIF4G; P63073+Q04637; TR-FRET eIF4E-eIF4GI(517-606) binding, 2 h; inhibition, % at 21.7 µM; 220,000 tested, 0.37% active
SUMO HTRF inh: blocks human SUMOylation mediated by UBC9. AID 2006. HTRF SUMOylation assay, SAE1/SAE2 + UBC9, in vitro. inhibition, % at 35 µM. 290,000 tested, 0.36% active. P63279; in the data active = inhibition above about 50%, passing the limit was not always enough
Target sequence (P63279 whole entry, looked up): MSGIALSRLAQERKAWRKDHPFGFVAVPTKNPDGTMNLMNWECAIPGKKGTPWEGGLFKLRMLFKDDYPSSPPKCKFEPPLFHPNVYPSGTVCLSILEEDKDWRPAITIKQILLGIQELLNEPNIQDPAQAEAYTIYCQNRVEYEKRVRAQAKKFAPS
14-3-3 Bad PPI: disrupts binding of bovine 14-3-3 zeta to phospho-Bad peptide. inhibition, % at 21.7 µM. 220,000 tested, 0.71% active. AID 781. TR-FRET 14-3-3zeta/Dy647-pBad peptide displacement, 1 h. P63103;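 active = inhibition above about 70%, limit read from the data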
Target sequence (P63103 whole entry, looked up): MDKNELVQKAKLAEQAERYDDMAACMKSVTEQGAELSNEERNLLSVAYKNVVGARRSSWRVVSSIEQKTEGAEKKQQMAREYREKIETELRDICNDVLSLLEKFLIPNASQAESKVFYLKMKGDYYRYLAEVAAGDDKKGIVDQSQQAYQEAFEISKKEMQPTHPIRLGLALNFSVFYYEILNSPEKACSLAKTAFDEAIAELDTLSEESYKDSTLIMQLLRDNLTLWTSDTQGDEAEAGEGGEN
p97 inh conf: human p97 ATPase inhibition, confirmation. shares compounds with p97 ATPase inh. recombinant p97 ATPase, Kinase-Glo ATP luminescence. inhibition, % at 8 µM. 760 tested, 44% active;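 active = percent inhibition of p97 ATPase above a set limit, the primary screen's mean plus 3 SD, cut at about 15% in these data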
Hits are given with their value; n = inactive; u = inconclusive; x = no result shown; [ ] = another dose, or the depositor's remark.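 The calls were made as follows, unless noted: active = inhibition above about 30% (limit read from the data); inactive = the rest.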

SMILES | NCF1 inh | p97 ATPase inh | Tb MetRS inh | eIF4E 4G PPI | SUMO HTRF inh | 14-3-3 Bad PPI | p97 inh conf
CC(C(=O)Nc1ccc2c(c1)OCO2)N1CCN(C)CC1 (centres undefined) | n | 21.9 | n | n | n | n | n
O=C(NC1(O)C(=O)c2ccccc2C1=O)c1ccc(C(F)(F)F)cc1 | n | 27.0 | n | n | 89.5 | n | 27.6
O=[N+]([O-])c1ccc(C(O)C(CO)NC(=S)Nc2ccccc2)cc1 (centres undefined) | n | 16 | n | n | n | n | n
COc1ccccc1-c1nnc(Sc2nc([N+](=O)[O-])nn2C)o1 | n | 16 | n | n | n | n | 24
O=C(NCc1cccc(C(F)(F)F)c1)C1C(=O)Nc2ccccc2C(=O)N1C1CCCC1 (centres undefined) | x | x | n | x | x | x | x
OCCN1CCN(c2cc(-c3ccc4ccccc4c3)nc3ccnn23)CC1 | x | x | n | x | x | x | x
CN(C)S(=O)(=O)c1ccc2c(c1)nc(CCC(=O)O)n2C | n | 16 | n | n | n | n | n
COc1ccc(-c2nc3c4ccccc4ccn3c2C=O)cc1 | n | 15 | n | n | n | n | n
COc1ccc(/C=N/NC(=O)c2ccc(N)cc2)cc1Cn1cc([N+](=O)[O-])cn1 | n | 20 | n | n | n | n | n
C#CCOCCOCCOCCNc1nc(N2CCN(C(=O)C(Cc3cc4ccccc4[nH]3)n3cc(C(N)Cc4ccc(O)cc4)nn3)CC2)nc(N2CCN(C(=O)C(CCC(=O)O)n3cc(C(N)C(C)CC)nn3)CC2)n1 (centres undefined) | x | x | n | x | x | x | x
NC(COCc1ccccc1)c1csc(NC(=O)Nc2cccc(Cl)c2)n1 (centres undefined) | x | x | n | x | x | x | x
Cc1ccc(C(=O)NC2(O)C(=O)c3ccccc3C2=O)cc1C | n | 26.4 | n | n | x | n | 26.0
CCN1C(=O)[C@H]2[C@H]3CN=C(SCc4ccc(C)cc4)N3[C@@](Cc3ccccc3)(C(=O)OC)[C@H]2C1=O | x | x | n | x | x | x | x
CCOC(=O)c1[nH]c2ccc(Br)cc2c1NC(=O)CCN1CCC(C(=O)OCC)CC1 | n | 18 | n | n | n | n | 16
CCOC(=O)c1[nH]c2ccc(Br)cc2c1NC(=O)CCN1CCCCC1 | n | 22 | x | n | n | n | n
O=C(c1ccccc1NS(=O)(=O)c1ccc(F)cc1F)N1CCCCC1 | x | x | n | x | x | x | x
Cc1[nH]c2ccccc2c1/C=N/NC(=O)c1cc(-c2cccs2)[nH]n1 | n | 16 | n | n | n | n | 32
COc1cc(NC(C)CCCN)c2ncccc2c1 (centres undefined) | x | x | n | x | x | x | x
O=c1cc2c(=O)oc3cc(O)c(O)oc3c2c(O)c1O | n | 26.0 | n | n | n | 88.8 | 22.6
Cc1cc(N)c2cc(NC(=O)/C=C/c3ccccc3Cl)ccc2n1 | 97 | 24 | n | n | n | n | 23
O=S(=O)(c1ccc(NC(=S)N/N=C/c2ccc(O)c(O)c2)cc1)N1CCOCC1 | n | 19 | n | n | n | n | 21
Cc1[nH]c2ccccc2c1C(=O)C(=O)N1CCCc2ccccc21 | n | n | n | n | n | n | x
O=C(Oc1ccc(C(=S)N2CCOCC2)cc1Br)c1cc(Cl)ccc1Cl | n | n | n | n | n | n | x
Cc1c(NS(=O)(=O)c2ccc(S(=O)(=O)c3ccccc3)s2)c(=O)n(-c2ccccc2)n1C | n | 16.3 | n | n | n | n | 17.2
Cn1c(-c2ccccc2)c(C(=O)CCl)c2ccccc21 | n | 34 | n | n | n | n | 34
SMILES | NCF1 inh | p97 ATPase inh | Tb MetRS inh | eIF4E 4G PPI | SUMO HTRF inh | 14-3-3 Bad PPI | p97 inh conf
CCN(CC)c1cc(C)c2cc(NC(=O)CNC(C)=O)ccc2n1 | x | 25 | n | x | n | x | n
O=C(CSc1nnc(-c2ccco2)c(-c2ccco2)n1)c1ccccc1 | n | n | n | n | n | n | x
O=C(NCCCO)c1ccc2nc(-c3ccco3)c(-c3ccco3)nc2c1 | n | n | n | n | u | n | x
Cc1cc(OCC(=O)Nc2ccc3oc(=O)ccc3c2)ccc1Cl | x | x | n | x | n | x | x
Cc1c(O)ccc(C(=O)CN2CCN(Cc3ccc4c(c3)OCO4)CC2)c1O | n | 16 | n | n | n | n | n
CC1=NN(Cc2ccccc2)C(=O)C1C(c1ccc(Cl)cc1)C(C#N)C#N (centres undefined) | n | 18 | n | n | n | n | n
CC(C)[C@@H]1O[C@H](CCc2ccccc2)CC2=C1C(=O)OC(C)(C)O2 | x | x | n | x | x | x | x
Cc1ncc(CN2CCCC(C(=O)Nc3ccc(-c4cscn4)cc3)C2)cn1 (centres undefined) | x | x | n | x | n | x | x

Compound activity from PubChem.
